Assay outcomes deposited in PubChem BioAssay by several laboratories.
Runt-CBFb FRET: inhibitors of RUNX1 Runt–CBFb binding, primary screen, biochemical, FRET, Cerulean-Runt, Venus-CBFb, uHTS; Runt-related transcription factor 1 (Homo sapiens) + Core-binding factor subunit beta …; AID 1496, 2009; inhibition, % at 20 µM; Cerulean-Runt/Venus-CBFb FRET ratio 530/480, 1 h; actives 0.46% (n = 220,000);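 active = inhibition over about 50% at 20 µM in the single-dose screen, limit read from the data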
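Reagent – Venus-CBFb binding partner, 100 nM · Assay system – Cerulean-tagged RUNX1 Runt domain (FRET donor) fusion protein · Input – 100 nM per protein · Incubation – two 1 h room-temperature incubations shielded from light · Measured by – FRET fluorescence · Medium – Tris buffer pH 7.5 with salts and BSA · Benchmarks – unlabeled CBFb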
MEX-5 binding: MEX-5 zinc finger RNA-binding disruptors – biochemical, C. elegans, fluorescence polarization, MLPCN library, primary screen. Zinc finger protein mex-5 (Caenorhabditis elegans), Q9XUB2. MEX-5/FITC-TCR2 RNA binding; stronger effect = lower value. activity score (negative = inhibition of binding), % at 10 µM. actives 0.38% (n = 300,000). AID 1832, 2009;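 active = inhibition past about -25% in most replicates, and total fluorescence under double the plate's negative control median, limit read from the data; inconclusive = replicates evenly split on the limit, or fluorescence at least double controls; inactive = too little inhibition in most replicates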
Target sequence (Q9XUB2 whole entry, looked up): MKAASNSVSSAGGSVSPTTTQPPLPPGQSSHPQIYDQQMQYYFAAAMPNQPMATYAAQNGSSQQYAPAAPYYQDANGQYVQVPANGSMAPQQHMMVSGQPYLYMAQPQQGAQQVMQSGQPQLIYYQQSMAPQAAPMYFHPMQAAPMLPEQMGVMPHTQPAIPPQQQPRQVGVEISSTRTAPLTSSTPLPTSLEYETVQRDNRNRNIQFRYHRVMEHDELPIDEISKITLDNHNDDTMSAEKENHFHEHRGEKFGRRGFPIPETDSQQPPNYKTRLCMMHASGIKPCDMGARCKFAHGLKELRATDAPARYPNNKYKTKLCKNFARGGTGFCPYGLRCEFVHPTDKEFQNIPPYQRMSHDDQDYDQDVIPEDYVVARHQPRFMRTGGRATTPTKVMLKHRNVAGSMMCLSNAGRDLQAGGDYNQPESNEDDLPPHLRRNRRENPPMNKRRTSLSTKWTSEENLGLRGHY
RanGTP-Impb inh: inhibitors of RanGTP-importin-beta interaction, primary screen, biochemical, FRET, CFP-Ran, YFP-importin-beta, homogeneous; Ran GTPase (GTP-bound) - importin-beta complex; cell-free CFP-Ran/YFP-importin-beta FRET ratio; inhibition, % (no concentration beside the values); actives 1.1% (n = 300,000); AID 2216, 2009;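 active = more than half of the replicate wells show a fall in the fluorescence ratio signal beyond about 16%, limit read from the data, passing the limit was not always enough; inconclusive = exactly half of the replicate wells pass the set limit; inactive = fewer than half of replicates pass the limit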
LANA-H2A inh: blockers of LANA interaction with H2A/H2B – biochemical, FP readout, HTS, primary screen; Protein LANA1 (Human herpesvirus 8 type P (isolate GK18)), Q9QR71; cell-free LANA-H2A/H2B peptide, fluorescence polarization; inhibition, % (concentration not given with the values); actives 0.6% (n = 320,000); in the data active = inhibition mostly above about 10%, no sharp cut-off; inactive = mostly below about 6.7%
Runt-SMMHC FRET: inhibitors of RUNX1 Runt–CBFb-SMMHC binding, primary screen, biochemical, FRET, Cerulean-Runt, Venus-CBFb-SMMHC, uHTS; Runt-related transcription factor 1 (Homo sapiens) + Core-binding factor subunit beta …; Cerulean-Runt/Venus-CBFb-SMMHC FRET ratio 530/480, 1 h; inhibition, % at 20 µM; actives 0.74% (n = 220,000); AID 1434, 2008;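 active = mean inhibition across duplicate retests at 20 µM reaching about 50%, limit read from the data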;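 note: inhibitors lower the FRET ratio by blocking Runt binding to CBFb-SMMHC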
EBV gp42 inh: Epstein-Barr virus gp42 inhibitors, primary screen, biochemical, uHTS, fluorescence polarization; Glycoprotein 42 (Epstein-Barr virus (strain AG876)), Q1HVG2; Fluorescence polarization binding assay, mP read-out; inhibition, % (tested at 21.74 µM); actives 0.42% (n = 220,000); AID 1085, 2008; in the data active = inhibition above about 50%
Numbers stand for hits; - = inactive; ? = inconclusive; . = no result given; ! = not active in a repeat. Rows were chosen to be rich in hits. Some 2.4% of all compounds tested hit in one or more screens of this group.

SMILES	Runt-CBFb FRET	MEX-5 binding	RanGTP-Impb inh	LANA-H2A inh	Runt-SMMHC FRET	EBV gp42 inh
O=C(/C=C/N1CCOCC1)c1ccc(-c2ccccc2)cc1	-	-35.2	-	-	-	-
CCOc1ccc(C2Nc3ccccc3NC3=C2C(=O)CC(C)(C)C3)cc1OC (configuration not stated)	.	-	-	-	.	.
COC(=O)CCC(=O)OC1(C)C(=O)C2=CN(c3ccc(OC)cc3)C(c3ccc(OC)cc3)=CC2=C(Br)C1=O (configuration not stated)	.	-	-	-	.	.
COCCCNC(=O)CN(c1cc(OC)ccc1OC)S(=O)(=O)c1ccccc1	-	-	-	19	-	-
CCCN(CCC)CC(O)Cn1cc(/C=C/C(=O)c2ccccc2)c2ccccc21 (configuration not stated)	-	-	29	.	-	-
CCc1cc(C(=O)Nc2cc(S(=O)(=O)N(CC)CC)ccc2N2CCOCC2)sc1C	.	-	-	-	.	.
Cc1cccc2nc(CSc3nc4ccccc4[nH]3)cn12	70.6	-	-	-	-	-
O=C1CC(c2ccc(F)cc2)CC(O)=C1C=NCCN1CCNCC1 (configuration not stated)	.	-	-	17	.	-
O=C1C=C(NCc2ccc3c(c2)OCO3)CC(c2ccccc2)C1 (configuration not stated)	-	-	-	-	-	-
CN(C(=O)c1cncc(Br)c1)c1c(N)n(Cc2ccccc2)c(=O)[nH]c1=O	.	-	-	-	.	.
CCc1ccccc1NC(=O)C1CCN(S(=O)(=O)c2ccc3c(c2)N(C(C)=O)CCO3)CC1	.	-	-	-	.	.
COc1cccc(CNC(=O)CCCn2c(=S)[nH]c3cc4c(cc3c2=O)OCO4)c1	.	-	-	-	.	.
Cc1nc(Oc2ccccc2)c2ccccc2n1	-	-	-	-	-	-
CC(=O)c1c(C)oc2ccc(N(C(C)=O)S(=O)(=O)c3cccc([N+](=O)[O-])c3)cc12	-	-	.	-	-	-
O=c1[nH]n2c(=O)c3c([nH]c2c1N=Nc1cccc(Cl)c1)CCC3	-	-	-	.	-	52.4
CC(C)CSC1=NSC2=NC(=O)/C(=C\c3coc4ccccc4c3=O)C(=N)N12	-	?	-	60	-	104
CC(=O)NCCCCCCNC(C)=O	-	-	-	31!	-	-
CCOCCCNC(=O)CCC(=O)NNc1nc2ccccc2c2nc(C)nn12	-	-39	-	-	-	-
Cc1nc(C)n(C(Oc2ccc(Cl)cc2Cl)C(=O)C(C)(C)C)n1 (configuration not stated)	.	-	-	-	.	.
CO/N=C/C(C#N)=C/c1cc(C(=O)c2ccccc2)cn1C	-	-	-	-	-	-
CCS(=O)(=O)Nc1ccc(-c2nc3cccnc3s2)cc1	-	-	-	-	74.5	-
O=C(CCNC(=O)Cn1ccc2ccccc2c1=O)NCCCN1CCN(c2ccc(F)cc2)CC1	.	-	-	-	-	-
Cn1cccc1/C=C1\SC(=S)N(NC(=O)c2ccc(F)cc2)C1=O	-	.	-	-	-	-
Cc1ccccc1NC(=O)Cc1nc(COC(=O)COc2ccc(C(C)(C)C)cc2)cs1	.	.	.	17	.	.
O=C(NNC(=O)C1CC1)c1ccc(F)cc1F	.	.	.	-	.	.
CC(C)(C)c1ccc(C(=O)Nc2cccc3c(=O)[nH][nH]c(=O)c23)cc1	-	-	39	-	-	93
